The source made the active and inactive calls. The rule behind the calls is not given here.
How the values were obtained:
[1] = biological target: T1, Somatostatin receptor type 2 (Homo sapiens, UniProt P30874); test: Displacement of [125I]-[Leu8, DTrp22, Tyr25]SRIF28 from human sst2 receptor expressed in chinese hamster CCL39 cells by autoradiography; type: cell-based
[2] = biological target: Somatostatin receptor type 3 (Homo sapiens, UniProt P32745); test: Displacement of [125I]-[Leu8, DTrp22, Tyr25]SRIF28 from human sst3 receptor expressed in chinese hamster CCL39 cells by autoradiography; type: cell-based
Somatostatin receptor type 3, sequence (P32745 whole entry): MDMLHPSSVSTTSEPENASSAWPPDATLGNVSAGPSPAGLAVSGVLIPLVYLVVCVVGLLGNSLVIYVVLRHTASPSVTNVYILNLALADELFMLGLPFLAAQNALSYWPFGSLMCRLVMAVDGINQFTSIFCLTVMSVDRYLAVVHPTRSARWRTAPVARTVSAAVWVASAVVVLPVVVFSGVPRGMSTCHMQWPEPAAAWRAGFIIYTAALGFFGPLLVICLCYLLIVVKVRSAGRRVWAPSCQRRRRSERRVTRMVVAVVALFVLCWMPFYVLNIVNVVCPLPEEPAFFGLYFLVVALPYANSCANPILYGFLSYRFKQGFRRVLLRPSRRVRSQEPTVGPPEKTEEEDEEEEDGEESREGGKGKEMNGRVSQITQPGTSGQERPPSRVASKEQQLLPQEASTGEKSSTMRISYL

[3] = biological target: Somatostatin receptor type 5 (Homo sapiens, UniProt P35346); test: Displacement of [125I]-[Leu8, DTrp22, Tyr25]SRIF28 from human sst5 receptor expressed in CHOK1 cells by autoradiography; type: cell-based, CHO-K1
Somatostatin receptor type 5, sequence (P35346 whole entry): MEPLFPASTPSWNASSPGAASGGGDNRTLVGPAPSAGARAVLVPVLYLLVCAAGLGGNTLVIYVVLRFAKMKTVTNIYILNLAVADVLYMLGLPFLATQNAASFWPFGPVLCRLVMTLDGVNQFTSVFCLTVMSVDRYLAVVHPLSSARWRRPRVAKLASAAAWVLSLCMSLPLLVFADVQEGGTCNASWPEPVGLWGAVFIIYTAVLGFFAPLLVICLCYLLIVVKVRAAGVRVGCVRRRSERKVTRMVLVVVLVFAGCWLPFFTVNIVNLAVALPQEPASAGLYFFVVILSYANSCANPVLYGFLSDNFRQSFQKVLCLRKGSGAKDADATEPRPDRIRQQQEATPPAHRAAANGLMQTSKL

[4] = biological target: Somatostatin receptor type 4 (Homo sapiens, UniProt P31391); test: Displacement of [125I]-[Leu8, DTrp22, Tyr25]SRIF28 from human sst4 receptor expressed in chinese hamster CCL39 cells by autoradiography; type: cell-based
Somatostatin receptor type 4, sequence (P31391 whole entry): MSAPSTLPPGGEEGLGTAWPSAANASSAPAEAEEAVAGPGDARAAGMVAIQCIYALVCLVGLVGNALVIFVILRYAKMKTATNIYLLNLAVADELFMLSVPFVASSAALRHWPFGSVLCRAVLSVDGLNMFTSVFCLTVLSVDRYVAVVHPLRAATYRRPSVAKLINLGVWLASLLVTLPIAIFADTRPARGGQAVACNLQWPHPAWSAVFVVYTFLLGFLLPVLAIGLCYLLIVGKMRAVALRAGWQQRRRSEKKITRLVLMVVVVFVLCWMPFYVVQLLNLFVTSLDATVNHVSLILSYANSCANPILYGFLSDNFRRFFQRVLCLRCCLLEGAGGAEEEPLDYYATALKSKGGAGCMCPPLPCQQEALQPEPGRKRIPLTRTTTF

[5] = biological target: Somatostatin receptor type 1 (Homo sapiens, UniProt P30872); test: Displacement of [125I]-[Leu8, DTrp22, Tyr25]SRIF28 from human sst1 receptor expressed in CHOK1 cells by autoradiography; type: cell-based, CHO-K1
Somatostatin receptor type 1, sequence (P30872 whole entry): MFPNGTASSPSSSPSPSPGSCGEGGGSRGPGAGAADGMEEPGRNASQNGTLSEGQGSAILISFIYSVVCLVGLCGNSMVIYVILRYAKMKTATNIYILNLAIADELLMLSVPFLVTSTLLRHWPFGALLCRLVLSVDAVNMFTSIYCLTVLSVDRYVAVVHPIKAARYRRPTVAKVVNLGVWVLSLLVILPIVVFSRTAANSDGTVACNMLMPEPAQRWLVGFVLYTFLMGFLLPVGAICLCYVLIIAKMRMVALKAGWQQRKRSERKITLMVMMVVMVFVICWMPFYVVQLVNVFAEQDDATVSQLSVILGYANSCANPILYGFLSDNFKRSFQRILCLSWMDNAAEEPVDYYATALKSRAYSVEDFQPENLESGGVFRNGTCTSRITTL

[6] = biological target: T1, Somatostatin receptor type 2; test: Agonist activity at T7-tagged human sst2 receptor expressed in HEK293 cells at 100 to 10000 nM; type: functional, cell-based
In short: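 Immunofluorescence microscopy internalization in HEK-sst2 cells. Agonist mode: peptides at 100 nM to 10,000 nM. Antagonist mode: 100 nM [Tyr3]-octreotide with 100-fold excess of peptide. Treatment 30 min at 37 °C, 5% CO2 in growth medium, then staining with polyclonal sst2-specific R2-88 antibody; n ≥ 2.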

T1 sequence (P30874 whole entry): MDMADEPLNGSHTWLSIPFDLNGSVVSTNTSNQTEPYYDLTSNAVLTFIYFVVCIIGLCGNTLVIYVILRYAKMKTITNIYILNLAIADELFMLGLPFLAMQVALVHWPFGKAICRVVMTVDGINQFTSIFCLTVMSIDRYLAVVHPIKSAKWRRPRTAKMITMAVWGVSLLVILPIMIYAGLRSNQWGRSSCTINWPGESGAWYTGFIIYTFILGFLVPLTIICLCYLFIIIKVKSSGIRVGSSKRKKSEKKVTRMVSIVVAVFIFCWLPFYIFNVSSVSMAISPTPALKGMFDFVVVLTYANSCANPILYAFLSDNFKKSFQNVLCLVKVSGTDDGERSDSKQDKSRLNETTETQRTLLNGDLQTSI

C[C@@H](O)[C@H](NC(=O)[C@@H]1CCSSCC[C@H](NC(=O)[C@H](N)Cc2ccccc2)C(=O)N[C@@H](Cc2ccccc2)C(=O)N[C@H](Cc2c[nH]c3ccccc23)C(=O)N[C@@H](CCCCN)C(=O)N[C@@H]([C@@H](C)O)C(=O)N1)C(N)=O showed an IC50 [1] of 4.9 nM, an IC50 [2] of 452 nM and an IC50 [3] of 109 nM. For the same compound, the IC50 [4] was 115 nM and the IC50 [5] was > 1000 nM.

For C[C@@H](O)[C@@H]1NC(=O)[C@H](CCCCN)NC(=O)[C@@H](Cc2c[nH]c3ccccc23)NC(=O)[C@H](Cc2ccc(O)cc2)NC(=O)[C@H](NC(=O)[C@@H](N)Cc2ccc(Cl)cc2)CCSSCC[C@@H](C(=O)N[C@@H](Cc2ccc3ccccc3c2)C(N)=O)NC1=O, the IC50 [1] was 267 nM, the IC50 [2] was 359 nM and the IC50 [3] was 199 nM. The IC50 [4] was 174 nM and the IC50 [5] was 763 nM.

In the case of C[C@@H](O)[C@H](NC(=O)[C@@H]1NC(=O)[C@H]([C@@H](C)O)NC(=O)[C@H](CCCCN)NC(=O)[C@@H](Cc2c[nH]c3ccccc23)NC(=O)[C@H](Cc2ccccc2)NC(=O)[C@H](NC(=O)[C@H](N)Cc2ccccc2)SS1)C(N)=O, the IC50 [1] is reported as 337 nM, the IC50 [2] is reported as > 1000 nM and the IC50 [3] is reported as > 1000 nM. The IC50 [4] was 214 nM and the IC50 [5] was > 1000 nM.

C[C@@H](O)[C@H](NC(=O)[C@@H]1CSSC[C@H](NC(=O)[C@H](N)Cc2ccccc2)C(=O)N[C@@H](Cc2ccccc2)C(=O)N[C@H](Cc2c[nH]c3ccccc23)C(=O)N[C@@H](CCCCN)C(=O)N[C@@H]([C@@H](C)O)C(=O)N1)C(N)=O was tested, and the IC50 [1] was 1.9 nM, the Activity [6] was “Active” and the IC50 [2] was 39 nM. For the same compound, the IC50 [4] was > 1000 nM and the IC50 [5] was > 1000 nM.

With C[C@@H](O)[C@H](NC(=O)[C@H]1CCSSCC[C@@H](NC(=O)[C@H](N)Cc2ccccc2)C(=O)N[C@@H](Cc2ccccc2)C(=O)N[C@H](Cc2c[nH]c3ccccc23)C(=O)N[C@@H](CCCCN)C(=O)N[C@@H]([C@@H](C)O)C(=O)N1)C(N)=O the Activity [6] was “Active”.

Reference: ChEMBL document CHEMBL1150261, “Ring size in octreotide amide modulates differently agonist versus antagonist binding affinity and selectivity” (J Med Chem, 2008)
